In ChEMBL document CHEMBL3758104, “Reinvestigating Old Pharmacophores: Are 4-Aminoquinolines and Tetraoxanes Potential Two-Stage Antimalarials?” (J Med Chem, 2016):
Active and inactive are the calls of the source. No cut-off for these calls is given here.

Assays:
HepG2 = assay: Cytotoxicity against human HepG2 cells after 48 hrs by MTT assay; format: cell-based; conditions: HepG2, 48 h
Plasmodium falciparum [1] = assay: Antimalarial activity against chloroquine-susceptible Plasmodium falciparum D6 after 48 hrs by [3H]hypoxanthine incorporation assay; format: functional, organism-based
How it was run: (§1)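 P. falciparum D6 (Sierra I/UNC clone), W2 (Indochina I clone), TM91C235 (South-East Asian clone) cultured with compound; growth inhibition by [3H]hypoxanthine incorporation (modified Desjardins/Milhous method). Chloroquine, mefloquine, artemisinin as positive controls. IC50 in nM; technical triplicates, curve fits R2 0.96–1.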

Plasmodium falciparum [2] = assay: Antimalarial activity against mutidrug resistant Plasmodium falciparum TM91C235 after 48 hrs by [3H]hypoxanthine incorporation assay; format: functional, organism-based; how it was run: as §1
Plasmodium falciparum [3] = assay: Antimalarial activity against chloroquine-resistant Plasmodium falciparum W2 after 48 hrs by [3H]hypoxanthine incorporation assay; format: functional, organism-based; how it was run: as §1
[4] = Selectivity index, ratio of IC50 for human HepG2 cells to IC50 for chloroquine susceptible Plasmodium falciparum D6; format: toxicity, cell-based; conditions: read-out: Ratio IC50
Mus musculus = assay: Toxicity in Plasmodium berghei ANKA infected C57Bl6 mouse at 160 mg/kg/day, po administered for 3 days measured 2 times a day for 31 days; format: organism-based; conditions: in vivo, 744 h
Plasmodium berghei [5] = assay: Antimalarial activity against Plasmodium berghei ANKA infected in C57Bl6 mouse at 160 mg/kg/day, po measured on day 3 to 5 by Thompson test; format: functional
Plasmodium berghei [6] = assay: Antimalarial activity against Plasmodium berghei ANKA infected in C57Bl6 mouse at 80 mg/kg/day, po measured on day 3 to 5 by Thompson test; format: functional
[7] = Half life in human liver microsomes at 1 uM by LC-MS/MS analysis; format: ADME
RAW264.7 = assay: Cytotoxicity against mouse RAW264.7 cells; format: cell-based
[8] = Half life in mouse liver microsomes at 1 uM by LC-MS/MS analysis; format: ADME
[9] = Selectivity index, ratio of IC50 for mouse RAW 264.7 cells to IC50 for chloroquine susceptible Plasmodium falciparum D6; format: toxicity; conditions: read-out: Ratio IC50
Plasmodium berghei [10] = assay: Antimalarial activity against sporozoite stage of Plasmodium berghei infected in human Huh7 cells assessed as inhibition of parasite infection pre-incubated for 24 hrs followed by parasite infection measured after 48 hrs by bioluminescence assay; format: functional, organism-based; conditions: Huh-7
Plasmodium berghei [11] = assay: Antimalarial activity against sporozoite stage of Plasmodium berghei infected in human Huh7 cells assessed as remaining parasite infection at 5 uM pre-incubated for 24 hrs followed by parasite infection measured after 48 hrs by bioluminescence assay; conditions: Huh-7
Plasmodium berghei [12] = assay: Antimalarial activity against Plasmodium berghei ANKA infected in C57Bl6 mouse assessed as reduction of parasitemia at 160 mg/kg/day, po administered for day 3 to 5 measured after 10 to 14 days by Thompson test; format: functional, organism-based
How it was run: (§2)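 Modified Thompson test: C57Bl6 female mice inoculated intraperitoneally on day 0 with 1×10^6 P. berghei ANKA-infected erythrocytes; compound suspended in 0.5% hydroxyethylcellulose–0.1% Tween 80, given orally once daily on days 3, 4 and 5 post infection. Parasitemia by Giemsa-stained thin tail-blood smears on days 0, 3, 6, 10, 13, 17, 20, 24, 27, 31. Cure = survival without parasitemia to day 31.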

Plasmodium berghei [13] = assay: Antimalarial activity against Plasmodium berghei ANKA infected in C57Bl6 mouse assessed as reduction of parasitemia at 160 mg/kg/day, po administered for day 3 to 5 measured on day 6 by Thompson test; format: functional, organism-based; how it was run: as §2
Plasmodium berghei [14] = assay: Antimalarial activity against sporozoite stage of Plasmodium […] infected in human HepG2 cells; format: functional, organism-based
Plasmodium berghei [15] = assay: Antimalarial activity against Plasmodium berghei ANKA infected in C57Bl6 mouse at 40 mg/kg/day, po on days 3 to 5 by Thompson test; format: functional
Plasmodium berghei [16] = assay: Antimalarial activity against Plasmodium berghei ANKA infected in po dosed C57Bl6 mouse administered on day 3 to 5 by Thompson test; format: functional; how it was run: as §2
[17] = Inhibition of beta hematin formation measured as hemin equivalent after 18 hrs; format: physicochemical
How it was run: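 Hemin (16 mM in DMSO) mixed with compound at 0.125–5 mol equiv to hemin, plus water and 8 M acetate buffer pH 5.2, 25% DMSO final. Incubated 18 h at 37 °C. Pellet washed with DMSO, dissolved in 0.1 M NaOH, absorbance read at 405 nm (corrected at 670 nm) against a hemin calibration.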

Plasmodium berghei [18] = assay: Antimalarial activity against Plasmodium berghei ANKA infected in C57Bl6 mouse assessed as increase in cure rate at 80 mg/kg/day, po administered for day 3 to 5 by Thompson test; format: functional, organism-based; how it was run: as §2

Structure (SMILES) | IC50 (HepG2) [nM] | IC50 (Plasmodium falciparum [1]) [nM] | IC50 (Plasmodium falciparum [2]) [nM] | IC50 (Plasmodium falciparum [3]) [nM] | selectivity ratio [4] | Activity (Mus musculus) | other results
CC(CCCNc1ccnc2cc(Cl)ccc12)NCCC12CC3CC(CC(C3)C1)C2 (stereo unspecified) | 2600 | 9 | 47 | 81 | 289 | – | –
CC(NCCCCNc1ccnc2cc(Cl)ccc12)C12CC3CC(CC(C3)C1)C2 (stereo unspecified) | 3090 | 7 | 19 | 25 | 441 | – | –
Fc1ccc2scc(CNCCCCNc3ccnc4cc(Cl)ccc34)c2c1 | – | – | – | – | – | Non-toxic | MST (Plasmodium berghei [5]): 30 days; MST (Plasmodium berghei [6]): 30.2 days
CC(CNCC12CC3CC(CC(C3)C1)C2)Nc1ccnc2cc(Cl)ccc12 (stereo unspecified) | – | 1 | 1 | 3 | – | – | half-life at 1 µM [7]: 11 min; IC50 (RAW264.7): 2900 nM; half-life at 1 µM [8]: 10 min; selectivity ratio [9]: 2900
CC(CCNCCC12CC3CC(CC(C3)C1)C2)Nc1ccnc2cc(Cl)ccc12 (stereo unspecified) | 24300 | 13 | 13 | 13 | 1870 | – | half-life at 1 µM [7]: 60 min; half-life at 1 µM [8]: 60 min; IC50 (Plasmodium berghei [10]): 2500 nM; % infection at 5 µM (Plasmodium berghei [11]): 8%
CC(CNCCC12CC3CC(CC(C3)C1)C2)Nc1ccnc2cc(Cl)ccc12 (stereo unspecified) | – | 1 | 1 | 4 | – | Non-toxic | half-life at 1 µM [7]: 57 min; IC50 (RAW264.7): 2910 nM; half-life at 1 µM [8]: 60 min; selectivity ratio [9]: 2910; MST (Plasmodium berghei [5]): 27.6 days; Activity (Plasmodium berghei [12]): inactive; Activity (Plasmodium berghei [13]): Active
CC(CCNCC12CC3CC(CC(C3)C1)C2)Nc1nc2cc(Cl)ccc2cc1F (stereo unspecified) | – | – | – | – | – | – | IC50 (Plasmodium berghei [10]): 1000 nM; % infection at 5 µM (Plasmodium berghei [11]): 2%
Fc1ccc2c(CNCCCNc3ccnc4cc(Cl)ccc34)csc2c1 | – | – | – | – | – | Non-toxic | MST (Plasmodium berghei [5]): 26.4 days
CC(CCCNCC12CC3CC(CC(C3)C1)C2)Nc1ccnc2cc(Cl)ccc12 (stereo unspecified) | 24300 | 21 | 23 | 22 | 1160 | – | half-life at 1 µM [7]: 49 min; half-life at 1 µM [8]: 57 min
CC(CCNCCC12CC3CC(CC(C3)C1)C2)Nc1c(F)cnc2ccccc12 (stereo unspecified) | – | 154 | 546 | 394 | 3 | – | –
COC(=O)CCC(C)[C@H]1CC[C@H]2[C@@H]3[C@H](OC(C)=O)C[C@@H]4CC5(CC[C@]4(C)[C@H]3C[C@H](OC(C)=O)[C@]12C)OOC1(CCCCC1)OO5 (stereo partly specified) | – | – | – | – | – | – | IC50 (Plasmodium berghei [10]): < 1000 nM; % infection at 5 µM (Plasmodium berghei [11]): 31%
O[C@@H](c1cc(C(F)(F)F)nc2c(C(F)(F)F)cccc12)[C@H]1CCCCN1 [(S,R)-MEFLOQUINE] | – | – | – | 5 | – | – | –
CC(CCCNCC12CC3CC(CC(C3)C1)C2)Nc1c(F)cnc2cc(Cl)ccc12 (stereo unspecified) | 3550 | 198 | 342 | 488 | 18 | – | –
C[C@H]1[C@H](N2CCS(=O)(=O)CC2)O[C@@H]2O[C@@]3(C)CC[C@H]4[C@H](C)CC[C@@H]1[C@@]24OO3 [ARTEMIFONE] | – | – | – | – | – | – | IC50 (Plasmodium berghei [14]): 40 nM
CC(CCCNc1ccnc2cc(Cl)ccc12)NCC12CC3CC(CC(C3)C1)C2 (stereo unspecified) | 1610 | 51 | 165 | 282 | 32 | – | –
CC(CNc1ccnc2cc(Cl)ccc12)NCC12CC3CC(CC(C3)C1)C2 (stereo unspecified) | – | 2 | 9 | 10 | – | – | half-life at 1 µM [7]: 13 min; IC50 (RAW264.7): 3770 nM; half-life at 1 µM [8]: 10 min; selectivity ratio [9]: 1890

Structure (SMILES) | IC50 (HepG2) [nM] | IC50 (Plasmodium falciparum [1]) [nM] | IC50 (Plasmodium falciparum [2]) [nM] | IC50 (Plasmodium falciparum [3]) [nM] | selectivity ratio [4] | Activity (Mus musculus) | other results
Clc1ccc2c(NCCNCC34CC5CC(CC(C5)C3)C4)ccnc2c1 | – | – | – | – | – | Non-toxic | MST (Plasmodium berghei [15]): >21.4 days; Activity (Plasmodium berghei [12]): inactive; MAC (Plasmodium berghei [16]): 40 mg/kg/day; Activity (Plasmodium berghei [13]): Active
CC(CCNCC12CC3CC(CC(C3)C1)C2)Nc1c(F)cnc2ccccc12 (stereo unspecified) | – | 60 | 259 | 157 | 3 | Non-toxic | MST (Plasmodium berghei [6]): 12.8 days; IC50 [17]: 0.61 equiv; Activity (Plasmodium berghei [18]): inactive
CCN(CC)CCCC(C)Nc1nc2cc(Cl)ccc2cc1F (stereo unspecified) | – | – | – | – | – | – | IC50 [17]: 2.43 equiv; IC50 (Plasmodium berghei [10]): 1000 nM; % infection at 5 µM (Plasmodium berghei [11]): 40%
CC(CCNCC12CC3CC(CC(C3)C1)C2)Nc1ccnc2ccccc12 (stereo unspecified) | 2320 | 17 | 135 | 185 | 136 | Non-toxic | half-life at 1 µM [7]: 60 min; half-life at 1 µM [8]: 60 min; MST (Plasmodium berghei [6]): 15.2 days; IC50 [17]: 1.22 equiv; Activity (Plasmodium berghei [18]): inactive
CCN(CC)CCCNc1nc2cc(Cl)ccc2cc1F | – | – | – | – | – | Non-toxic | MST (Plasmodium berghei [5]): 20.2 days
CCN(CC)CCCC(C)Nc1c(F)cnc2cc(Cl)ccc12 (stereo unspecified) | – | – | – | – | – | Non-toxic | MST (Plasmodium berghei [5]): 16.8 days; IC50 [17]: 1.07 equiv; IC50 (Plasmodium berghei [10]): 1000 nM; % infection at 5 µM (Plasmodium berghei [11]): 35%
O=C1C(O)=C([C@H]2CC[C@H](c3ccc(Cl)cc3)CC2)C(=O)c2ccccc21 [ATOVAQUONE] | – | – | – | – | – | – | IC50 (Plasmodium berghei [14]): 22 nM
C[C@@H]1CC[C@H]2[C@@H](C)C(=O)O[C@@H]3O[C@@]4(C)CC[C@@H]1[C@]32OO4 [ARTEMISININ] | – | 9 | 13 | 7 | – | – | IC50 (Plasmodium berghei [14]): 12000 nM
CC(CNc1ccnc2cc(Cl)ccc12)NCCC12CC3CC(CC(C3)C1)C2 (stereo unspecified) | 25100 | 6 | 7 | 7 | 4190 | Non-toxic | half-life at 1 µM [7]: 27 min; half-life at 1 µM [8]: 60 min; MST (Plasmodium berghei [6]): 15.3 days; Activity (Plasmodium berghei [12]): inactive; MAC (Plasmodium berghei [16]): 80 mg/kg/day; Activity (Plasmodium berghei [13]): Active
CCN(CC)CCCC(C)Nc1ccnc2cc(Cl)ccc12 (stereo unspecified) [CHLOROQUINE] | – | – | – | – | – | – | MST (Plasmodium berghei [5]): >31 days; MST (Plasmodium berghei [6]): 25.6 days; IC50 (Plasmodium berghei [14]): 9000 nM
CC(CCNCCC12CC3CC(CC(C3)C1)C2)Nc1ccnc2ccccc12 (stereo unspecified) | 1590 | 7 | 102 | 126 | 227 | – | –
CC(CCCNCCC12CC3CC(CC(C3)C1)C2)Nc1c(F)cnc2cc(Cl)ccc12 (stereo unspecified) | 2610 | 288 | 590 | 547 | 9 | – | –
CC(CCCNCCC12CC3CC(CC(C3)C1)C2)Nc1ccnc2ccccc12 (stereo unspecified) | 1590 | 12 | 286 | 393 | 133 | – | –
CC(NCCCNc1ccnc2cc(Cl)ccc12)C12CC3CC(CC(C3)C1)C2 (stereo unspecified) | – | 4 | 15 | 22 | 790 | – | half-life at 1 µM [7]: 16 min; IC50 (RAW264.7): 3160 nM; half-life at 1 µM [8]: 11 min
CC(CCNCCC12CC3CC(CC(C3)C1)C2)Nc1c(F)cnc2cc(Cl)ccc12 (stereo unspecified) | 3210 | 143 | 171 | 203 | 22 | – | IC50 (Plasmodium berghei [10]): 1000 nM; % infection at 5 µM (Plasmodium berghei [11]): 3%
CCN(CC)CCCNc1c(F)cnc2cc(Cl)ccc12 | – | – | – | – | – | Non-toxic | MST (Plasmodium berghei [5]): 14.6 days
